Results published in ChEMBL document CHEMBL4130570, “Characteristic α-Acid Derivatives from Humulus lupulus with Antineuroinflammatory Activities” (J Nat Prod, 2017).
Activity calls are given as the source filed them. The rule behind the calls is not given here.

Columns and labels:
BV-2 [1] = test: Cytotoxicity against mouse BV2 cells assessed as reduction in cell viability at 1 to 100 uM after 24 hrs by MTT assay; type: cell-based; conditions: bv-2, 24 h
Summary of the method: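 BV2 cells after 24 h treatment; supernatant removed, MTT 0.25 mg/mL added for 4 h at 37 °C, formazan dissolved in DMSO, absorbance read at 490 nm.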

BV-2 [2] = test: Antineuroinflammatory activity in mouse BV2 cells assessed as inhibition of LPS-induced nitric oxide production after 24 hrs by griess assay; type: functional, cell-based; conditions: BV-2, 24 h
Summary of the method: (§1)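 BV2 microglia plated at 5 × 10^4 cells/well, exposed to compound (1, 3, 10, 30, 100 μM) together with LPS 100 ng/mL for 24 h. Nitrite in medium quantified by Griess reagent (1% sulfanilamide; 0.1% naphthylethylenediamine dihydrochloride, 2% phosphoric acid), 15 min at room temperature, absorbance 540 nm. Mean ± SE of three independent experiments.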

BV-2 [3] = test: Antineuroinflammatory activity in mouse BV2 cells assessed as inhibition of LPS-induced nitric oxide production at 100 uM after 24 hrs by griess assay; type: functional, cell-based; summary of the method: as §1

Row | SMILES | Activity (BV-2 [1]) | IC50 (BV-2 [2]) | inhibition (BV-2 [3])
1 | CC(C)=CCc1c(O)c2c(c(C(=O)CC(C)C)c1O)O[C@@H](C(C)(C)O)C2 | Non-Toxic | – | –
2 | COc1ccc(/C=C/C(=O)c2c(O)cc(OC)c(CC=C(C)C)c2O)cc1 | Non-Toxic | 57.7 µM | –
3 | CC(C)=CC[C@@]1(O)C(=O)C(C(=O)CC(C)C)=C(O)C2=C1O[C@H](C(C)(C)O)C2 | Non-Toxic | – | –
4 | COc1cc(O)c(CC=C(C)C)c2c1C(=O)C[C@@H](c1ccc(O)cc1)O2 | Non-Toxic | 19.5 µM | –
5 | CC(C)=CCC1=C2O[C@H](C(C)(C)O)C[C@@]2(O)C(=O)C(C(=O)CC(C)C)=C1O | Non-Toxic | – | –
6 | CC(C)=CCc1c(O)c2c(c(C(=O)CC(C)C)c1O)O[C@H](C(C)(C)O)C2 | Non-Toxic | – | –
7 | CC(C)=CCC1(CC=C(C)C)C(=O)C(O)=C(O)C1=O [HULUPINIC ACID] | Non-Toxic | – | –
8 | CC(C)(O)[C@H]1C[C@@](C(=O)O)([C@H]2CC(=O)OC2(C)C)C(=O)O1 | Non-Toxic | – | –
9 | CC1(C)C[C@@H](O)[C@@]23CC[C@H](O)[C@@](C)(CC[C@H]12)C3 | Non-Toxic | – | –
10 | CC(C)=CC[C@@]1(O)C(=O)C(C(=O)CC(C)C)=C(O)C2=C1O[C@@H](C(C)(C)O)C2 | Non-Toxic | – | –
11 | CC(C)=CC[C@@]1(O)C(=O)C(C(=O)CC(C)C)=C(O)C2=C1OC(C)(C)[C@H](O)C2 | Non-Toxic | – | –
12 | COc1cc(O)c(CC=C(C)C)c(O)c1C(=O)/C=C/c1ccc(O)cc1 [XANTHOHUMOL] | Non-Toxic | 7.92 µM | –
13 | CC(C)=CC[C@@]1(O)C(=O)C(C(=O)CC(C)C)=C(O)C2=C1OC(C)(C)[C@@H](O)C2 | Non-Toxic | – | –
14 | CC(C)=CC[C@@]1(O)C(=O)C(C(=O)C(C)C)=C(O)C2=C1O[C@H](C(C)(C)O)C2 | Non-Toxic | – | –
15 | CC(C)=CC[C@@]1(O)C(=O)C(C(=O)C(C)C)=C(O)C2=C1OC(C)(C)[C@@H](O)C2 | Non-Toxic | – | Active
16 | CC(C)=CCc1c(O)cc(O)c2c(=O)cc(C(C)C)oc12 | Non-Toxic | 21.4 µM | –
